This passage reports folding enthalpy and Tm results from the array DNA melting data of Ke et al. (doi:10.1101/2024.01.08.574731).

Data set [1] is described as follows: folding enthalpy; higher = less favourable; fluorescence melt of hairpins on a sequencing array, two-state fit. The note with it: sodium 0.088 M. A digest of the protocol: (§1)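 Cy3 signals were normalised both to pre-quench Cy3 and to control constructs. They came from library hairpins carrying annealed Cy3 and quencher oligos on a sequenced MiSeq flow cell, imaged in 50 mM Na-HEPES pH 8.0, 25 mM NaCl, in 2.5 °C steps up to 60 °C. Bootstrapped two-state fits gave melting temperature and folding enthalpy, and four replicates were combined by inverse variance. Fitted temperatures were then raised by 9.35 °C to match UV melts.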

The nature of data set [2]: melting temperature; fluorescence melt of hairpins on a sequencing array, two-state fit, raised by 9.35 °C to match UV melts. The following applies: sodium 0.088 M. A digest of the protocol:
as §1

As to GGAGTCGAAAGACGATCC ((((((....)))..))), in data set [1], the folding enthalpy was -12.3 kcal/mol. Besides, the Tm in data set [2] turned out to be 46 °C.

On to GGAGTCGAAAGACGGTCC ((((((....)))..))), for which the folding enthalpy in data set [1] was -14.1 kcal/mol. Also, in data set [2], the Tm amounted to 39.2 °C.

For GGAGTCGGAAACGACCCC ((.((((....)))).)), the folding enthalpy in data set [1] is -15.2 kcal/mol. Besides, the Tm in data set [2] is 54.4 °C.

In the case of GGAGTGCGAAAGCAATCC (((.(((....))).))), in data set [1], the folding enthalpy was -35.7 kcal/mol. Moreover, the Tm in data set [2] turned out to be 60.1 °C.

In the case of GGAGTGTCGAAAGACTCC (((..(((....)))))), in data set [1], the folding enthalpy was -17.2 kcal/mol. For the same sequence, the Tm in data set [2] came out at 39.2 °C.

In the case of GGAGTTCGAAAGAATCC (((.(((....)))))), in data set [1], the folding enthalpy is -17.5 kcal/mol. Moreover, in data set [2], the Tm came to 33.5 °C.

Turning to GGAGTTGGAAACAGCTCC ((((.((....)).)))), in data set [1], the folding enthalpy was -43.9 kcal/mol. The Tm in data set [2] came to 50.2 °C.

Regarding GGATAACCGAAAGGTTCC (((..(((....)))))), the folding enthalpy in data set [1] is -14.1 kcal/mol. Besides, the Tm in data set [2] is 32.4 °C.

For the sequence GGATAACGAAAGTTTCC (((.(((....)))))), the folding enthalpy in data set [1] is -20.4 kcal/mol. For the same sequence, the Tm in data set [2] came to 40.1 °C.

In the case of GGATAAGGAAACCTATCC (((((.(....).))))), the folding enthalpy in data set [1] was -30.3 kcal/mol. Moreover, in data set [2], the Tm is 33.5 °C.

As to GGATAAGGAAACTTGTCC (((.(((....))).))), the folding enthalpy in data set [1] was -29.6 kcal/mol. Also, in data set [2], the Tm was 39.2 °C.

As for GGATACCGAAAGGTGTCC (((.(((....))).))), the folding enthalpy in data set [1] was -44 kcal/mol. The Tm in data set [2] was 58.8 °C.

Take GGATACGAAAGTAACTCC ((((((....)))..))): the folding enthalpy in data set [1] was -16 kcal/mol. In data set [2], the Tm was 30.6 °C.

In the case of GGATACGAAAGTACCTCC ((((((....)))..))), the folding enthalpy in data set [1] is -20 kcal/mol. Moreover, the Tm in data set [2] came out at 40.1 °C.

On to GGATACGAAAGTATCTCC ((((((....)))..))), for which the folding enthalpy in data set [1] was -13.3 kcal/mol. Also, the Tm in data set [2] was 46.2 °C.

On to GGATACGGAAACGTGTCC (((.(((....))).))), for which the folding enthalpy in data set [1] was -46.1 kcal/mol. Besides, the Tm in data set [2] was found to be 52.7 °C.

On to GGATCAGGAAACTGGTCC (((.(((....))).))), for which the folding enthalpy in data set [1] was -39.2 kcal/mol. In addition, in data set [2], the Tm was found to be 51.3 °C.

For GGATCCCCGAAAGGGTCC (((..(((....)))))), the folding enthalpy in data set [1] was -19.8 kcal/mol. The Tm in data set [2] is 45.3 °C.

GGATCCCGAAAGGGTTCC (((.(((....))).))): in data set [1], the folding enthalpy was -29.8 kcal/mol. In addition, the Tm in data set [2] was found to be 54.3 °C.

Consider GGATCCGAAAGGAATTCC ((((((....)))..))), for which the folding enthalpy in data set [1] was -14.1 kcal/mol. Further, the Tm in data set [2] amounted to 32.2 °C.

For GGATCCGAAAGGATCTCC ((((((....)))..))), the folding enthalpy in data set [1] is -9.17 kcal/mol. In addition, the Tm in data set [2] was 53.6 °C.

In the case of GGATCGGGAAACCGATTC (.(((((....))))).), in data set [1], the folding enthalpy was -26.6 kcal/mol. In addition, the Tm in data set [2] amounted to 50.6 °C.

For the sequence GGATCTGGAAACAGGTTC (.(.(((....))).).), the folding enthalpy in data set [1] was -14.1 kcal/mol. Moreover, in data set [2], the Tm amounted to 30.5 °C.

GGATCTGGAAACGGATTC (.(((.(....).))).): the folding enthalpy in data set [1] is -28.5 kcal/mol. Further, the Tm in data set [2] is 31.5 °C.

Consider GGATGACCGAAAGGTTCC (((..(((....)))))), for which, in data set [1], the folding enthalpy is -10.9 kcal/mol. Also, the Tm in data set [2] is 34.2 °C.

For the sequence GGATGACGAAAGTCGTCC (((.(((....))).))), the folding enthalpy in data set [1] was -38.4 kcal/mol. Besides, the Tm in data set [2] was 64.5 °C.

Regarding GGATGAGGAAACTCATCC (((((((....))))))), the folding enthalpy in data set [1] was -43.5 kcal/mol. Moreover, the Tm in data set [2] turned out to be 63.1 °C.

Turning to GGATGAGGAAACTTGTCC (((..((....))..))), in data set [1], the folding enthalpy is -24.4 kcal/mol. For the same sequence, the Tm in data set [2] turned out to be 31.1 °C.

As for GGATGCACGAAAGTGTCC (((..(((....)))))), in data set [1], the folding enthalpy was -14 kcal/mol. For the same sequence, in data set [2], the Tm came to 30.8 °C.

Turning to GGATGCCGAAAGGCCTCC (((.(((....))).))), in data set [1], the folding enthalpy was -24.9 kcal/mol. For the same sequence, the Tm in data set [2] was 50.5 °C.

GGATGCCGAAAGGCTCC (((.(((....)))))): the folding enthalpy in data set [1] was -17.8 kcal/mol. The Tm in data set [2] turned out to be 55 °C.

On to GGATGCGAAAGCAACTCC ((((((....)))..))), for which the folding enthalpy in data set [1] is -11.9 kcal/mol. The Tm in data set [2] came out at 41.8 °C.

On to GGATGCGAAAGCACATCC ((((((....)))..))), for which, in data set [1], the folding enthalpy was -19.2 kcal/mol. In addition, the Tm in data set [2] worked out at 42.2 °C.

For GGATGCGAAAGCACGTCC ((((((....)))..))), the folding enthalpy in data set [1] was -12 kcal/mol. Moreover, the Tm in data set [2] came to 33.1 °C.

As to GGATGCGAAAGCACTCC ((((((....))).))), the folding enthalpy in data set [1] is -29 kcal/mol. The Tm in data set [2] was determined as 49.6 °C.

As to GGATGCGAAAGCATCTCC ((((((....)))..))), in data set [1], the folding enthalpy is -9.29 kcal/mol. For the same sequence, the Tm in data set [2] was 52.6 °C.

For GGATGCGAAAGCATTCC ((((((....))).))), the folding enthalpy in data set [1] is -16.9 kcal/mol. For the same sequence, the Tm in data set [2] came out at 55.9 °C.

With GGATGCGGAAACGCGTTC (.(.(((....))).).), in data set [1], the folding enthalpy was -17.4 kcal/mol. Besides, the Tm in data set [2] stood at 41.5 °C.

With GGATGGAAACATCC (((((....))))), the folding enthalpy in data set [1] was -29.8 kcal/mol. In addition, the Tm in data set [2] is 51.8 °C.

Take GGATGGCGAAAGCCTCC (((.(((....)))))): the folding enthalpy in data set [1] is -18.6 kcal/mol. In data set [2], the Tm was 55.6 °C.

As to GGATGGGGAAACCCGTTC (.(.(((....))).).), in data set [1], the folding enthalpy is -16.5 kcal/mol. Also, in data set [2], the Tm came out at 36.1 °C.

For GGATGTGAAAACATCC ((((((....)))))), the folding enthalpy in data set [1] was -38.3 kcal/mol. In addition, in data set [2], the Tm worked out at 58.5 °C.

For the sequence GGATGTGCGAAAGCATCC (((..(((....)))))), in data set [1], the folding enthalpy is -17.6 kcal/mol. For the same sequence, in data set [2], the Tm came out at 45.8 °C.

As for GGATGTGGAAACATATCC ((((.((....)).)))), the folding enthalpy in data set [1] was -28.7 kcal/mol. Besides, the Tm in data set [2] was 44.9 °C.

In the case of GGATTAGGAAACTAATTC (.(((((....))))).), the folding enthalpy in data set [1] is -25.2 kcal/mol. For the same sequence, the Tm in data set [2] came to 33.9 °C.

GGATTCCGAAAGGATTCC (((.(((....))).))): the folding enthalpy in data set [1] is -35.8 kcal/mol. Besides, the Tm in data set [2] is 49.7 °C.

As for GGATTCGGAAACAAATCC (((((.(....).))))), the folding enthalpy in data set [1] is -22.9 kcal/mol. The Tm in data set [2] came out at 35.8 °C.

With GGATTCGGAAACGAATTC (.(((((....))))).), the folding enthalpy in data set [1] was -33.2 kcal/mol. In data set [2], the Tm was determined as 47.7 °C.

For the sequence GGATTCTCGAAAGAGTCC (((..(((....)))))), the folding enthalpy in data set [1] was -22.7 kcal/mol. Also, in data set [2], the Tm turned out to be 33.5 °C.

On to GGATTGCGAAAGCACTCC (((.(((....))).))), for which the folding enthalpy in data set [1] is -34.9 kcal/mol. Further, the Tm in data set [2] is 49.4 °C.

As for GGATTGGGAAACCAACCC ((.((((....)))).)), in data set [1], the folding enthalpy is -31.5 kcal/mol. Also, in data set [2], the Tm stood at 41.2 °C.

GGATTGGGAAACCGATCC ((((.((....)).)))): the folding enthalpy in data set [1] was -40.7 kcal/mol. In addition, in data set [2], the Tm was 51 °C.

For GGATTGGGAAACCGATTC (.((.((....)).)).), the folding enthalpy in data set [1] was -19.9 kcal/mol. Further, the Tm in data set [2] came to 31.6 °C.

GGATTTGAAAAAATCC ((((((....)))))): the folding enthalpy in data set [1] was -34.7 kcal/mol. For the same sequence, the Tm in data set [2] turned out to be 49.6 °C.

As to GGATTTGGAAACAAACCC ((.((((....)))).)), the folding enthalpy in data set [1] is -30.1 kcal/mol. Besides, in data set [2], the Tm was 35.6 °C.
